Source: ChEMBL document CHEMBL1212756, “Klebsiella pneumoniae AcrAB efflux pump contributes to antimicrobial resistance and virulence” (2010)
Converted amounts (≈) assume the structure as drawn. The source made the active and inactive calls. The rule behind the calls is not given here.

Columns and labels:
[1] = system: Klebsiella pneumoniae; experiment: Antimicrobial activity against rifampin resistant Klebsiella pneumoniae 52145R assessed as growth inhibition by Etest method; format: functional
How it was run: (§1)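 MICs were read from Etest strips following the manufacturer's instructions. The parent strain is a spontaneous rifampin-resistant mutant of clinical isolate 52145 (serotype O1:K2), grown in LB at 37°C. The acrB and acrR knockouts were made from it by insertion-duplication via homologous recombination with plasmid pFS100.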

[2] = system: Klebsiella pneumoniae; experiment: Antimicrobial activity against rifampin resistant Klebsiella pneumoniae 52deltaacrB containing isogenic acrB knockout assessed as growth inhibition by Etest method; format: functional; how it was run: as §1
[3] = system: Klebsiella pneumoniae; experiment: Antimicrobial activity against rifampin resistant Klebsiella pneumoniae 52deltaacrR containing isogenic acrR knockout assessed as growth inhibition by Etest method; format: functional; how it was run: as §1
[4] = system: Klebsiella pneumoniae; experiment: Antimicrobial activity against rifampin resistant Klebsiella pneumoniae 52145R assessed as growth inhibition at 0.1 ug/ml in presence of 50 uM uncoupler CCCP and glucose by Etest method; format: functional, organism-based
How it was run: (§2)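 Exponential-phase LB cultures (37°C) were harvested and resuspended at ca. 2.1 x 10^5 CFU/ml in 1% tryptone-PBS, pH 7.4. They were exposed to polymyxin B 0.1 µg/ml for 30 min at 37°C, either alone, after de-energizing with 50 µM CCCP, or with 0.4% glucose. Colony counts are given as % of unexposed cells, in duplicate on at least three occasions.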

[5] = system: Klebsiella pneumoniae; experiment: Antimicrobial activity against rifampin resistant Klebsiella pneumoniae 52145R assessed as growth inhibition at 0.1 ug/ml in presence of 50 uM uncoupler CCCP by Etest method; format: functional, organism-based; how it was run: as §2
[6] = system: Klebsiella pneumoniae; experiment: Antimicrobial activity against rifampin resistant Klebsiella pneumoniae 52deltaacrB containing isogenic acrB knockout assessed as growth inhibition at 0.1 ug/ml by Etest method; format: functional, organism-based

Compound	MIC [1] [µg/mL]	MIC [2] [µg/mL]	MIC [3] [µg/mL]	growth inhibition (GI) [4]	growth inhibition (GI) [5]	growth inhibition (GI) [6]
NC[C@H]1O[C@H](O[C@H]2[C@H](O)[C@@H](O[C@H]3O[C@H](CO)[C@@H](O)[C@H](N)[C@H]3O)[C@H](N)C[C@@H]2N)[C@H](N)C[C@@H]1O [TOBRAMYCIN]	0.25 (≈ 0.535 µM)	0.125 (≈ 0.267 µM)	0.25 (≈ 0.535 µM)	–	–	–
CO[C@@]1(NC(=O)Cc2cccs2)C(=O)N2C(C(=O)O)=C(COC(N)=O)CS[C@@H]21 [CEFOXITIN]	8 (≈ 18.7 µM)	4 (≈ 9.36 µM)	32 (≈ 74.9 µM)	–	–	–
GENTAMICIN	0.25	0.06	0.25	–	–	–
C[C@@H](O)[C@H]1C(=O)N2C(C(=O)O)=C(S[C@@H]3CN[C@H](C(=O)Nc4cccc(C(=O)O)c4)C3)[C@H](C)[C@H]12	0.012 (≈ 0.0252 µM)	0.012 (≈ 0.0252 µM)	0.012 (≈ 0.0252 µM)	–	–	–
O=C(N[C@H](CO)[C@H](O)c1ccc([N+](=O)[O-])cc1)C(Cl)Cl [CHLORAMPHENICOL]	2 (≈ 6.19 µM)	1 (≈ 3.09 µM)	4 (≈ 12.4 µM)	–	–	–
C[C@H]1COc2c(N3CCN(C)CC3)c(F)cc3c(=O)c(C(=O)O)cn1c23.C[C@H]1COc2c(N3CCN(C)CC3)c(F)cc3c(=O)c(C(=O)O)cn1c23.O [LEVOFLOXACIN]	0.09	0.006	0.19	–	–	–
C[C@@H](O)[C@H]1C(=O)N2C(C(=O)O)=C(S[C@@H]3CN[C@H](C(=O)N(C)C)C3)[C@H](C)[C@H]12 [MEROPENEM]	0.03 (≈ 0.0782 µM)	0.03 (≈ 0.0782 µM)	0.03 (≈ 0.0782 µM)	–	–	–
CO/N=C(\C(=O)N[C@@H]1C(=O)N2C(C(=O)O)=C(COC(C)=O)CS[C@H]12)c1csc(N)n1 [CEFOTAXIME]	0.125 (≈ 0.274 µM)	0.06 (≈ 0.132 µM)	4 (≈ 8.78 µM)	–	–	–
CCn1cc(C(=O)O)c(=O)c2ccc(C)nc21 [NALIDIXIC ACID]	4 (≈ 17.2 µM)	0.5 (≈ 2.15 µM)	8 (≈ 34.4 µM)	–	–	–
CN(C)[C@@H]1C(O)=C(C(N)=O)C(=O)[C@@]2(O)C(O)=C3C(=O)c4c(O)cccc4[C@@](C)(O)[C@H]3C[C@@H]12 [TETRACYCLINE]	2 (≈ 4.5 µM)	0.25 (≈ 0.563 µM)	4 (≈ 9 µM)	–	–	–
POLYMYXIN B	–	–	–	inactive	Active	Active
C[C@@H](O)[C@H]1C(=O)N2C(C(=O)O)=C(SCCNC=N)C[C@H]12 [IMIPENEM ANHYDROUS]	0.125 (≈ 0.418 µM)	0.125 (≈ 0.418 µM)	0.125 (≈ 0.418 µM)	–	–	–
O=C(O)c1cn(C2CC2)c2cc(N3CCNCC3)c(F)cc2c1=O [CIPROFLOXACIN]	–	0.008 (≈ 0.0241 µM)	–	–	–	–
CC[C@H]1OC(=O)[C@H](C)[C@@H](O[C@H]2C[C@@](C)(OC)[C@@H](O)[C@H](C)O2)[C@H](C)[C@@H](O[C@@H]2O[C@H](C)C[C@H](N(C)C)[C@H]2O)[C@](C)(O)C[C@@H](C)C(=O)[C@H](C)[C@@H](O)[C@]1(C)O [ERYTHROMYCIN]	32 (≈ 43.6 µM)	8 (≈ 10.9 µM)	32 (≈ 43.6 µM)	–	–	–
